{"source": "paper PMC7345411", "about": "(ACS Omega, 2020)", "key": {"HCT116 tumor": {"test_system": "HCT116 tumor", "test": "HCT116 xenograft tumor model in BALB/c nude mice", "format": "in vivo", "conditions": "dose 0.036 mmol/kg/d, daily injection for 21 days", "in_short": "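Nude mice given 5 × 10^5 viable HCT116 cells subcutaneously in the right flank. Daily injections into the left hypogastrium for 21 days. Test compound at 0.006, 0.012 or 0.018 mmol/kg/d. Comparators: 5-FU 0.036 mmol/kg/d and an uncrystallised 3:1 mix (5-FU 0.036 + NCM 0.012 mmol/kg/d), plus blank control. Mice euthanised; tumours weighed and examined by H&E (×100). TGI = (mean control weight − mean treated weight)/mean control weight.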"}, "[1]": {"test": "Pharmacokinetics after oral administration in rats", "format": "in vivo, Sprague-Dawley rats", "conditions": "0.06 mmol/kg"}, "Hep G2": {"test_system": "Hep G2", "test": "MTT cell proliferation inhibition assay", "format": "cell-based", "conditions": "Homo sapiens, HepG2, 72 h"}, "Acute toxicity study": {"test": "Acute toxicity study", "format": "in vivo", "conditions": "for Nd (number of dead animals) / R (%) = Nd/Ni: Ni 10; for LD50: in vivo, acute toxicity"}, "HCT116": {"test_system": "HCT116", "test": "MTT cell proliferation inhibition assay", "format": "cell-based", "conditions": "Homo sapiens, HCT-116, 72 h"}, "JEG3": {"test_system": "JEG3", "test": "MTT cell proliferation inhibition assay", "format": "cell-based", "conditions": "Homo sapiens, JEG-3, 72 h"}, "SMMC7721": {"test_system": "SMMC7721", "test": "MTT cell proliferation inhibition assay", "format": "cell-based", "conditions": "Homo sapiens, SMMC-7721, 72 h"}, "HeLa": {"test_system": "HeLa", "test": "MTT cell proliferation inhibition assay", "format": "cell-based", "conditions": "Homo sapiens, 72 h"}, "[2]": {"test": "Solubility in water by UV-visible spectrophotometry", "format": "physicochemical"}, "[3]": {"conditions": "Sprague-Dawley, rat, plasma, po"}, "[4]": {"conditions": "dose 122.2/0.86 (mg/kg)/(mmol/kg)"}, "[5]": {"conditions": "dose 133.4/1.03 (mg/kg)/(mmol/kg)"}, "[6]": {"conditions": "dose 158.5/1.22 (mg/kg)/(mmol/kg)"}}, "note": "Values joined by “and” are separate entries in the source; they are usually repeats but may differ in a detail not shown here. Identical values can stand only once."}
{"smiles": "O=c1[nH]cc(F)c(=O)[nH]1", "note": "[5-FU, 5-Fluorouracil]", "values": [{"measurement": "TGI (tumor growth inhibition)", "setting": "HCT116 tumor", "result": 21.8, "unit": "%"}, {"measurement": "W̅ average tumor growth weight", "setting": "HCT116 tumor", "result": "0.65 ± 0.10", "unit": "g"}, {"measurement": "AUC(0-inf)", "setting": "[1]; [3]", "result": "5.07 ± 0.104", "unit": "µM·h"}, {"measurement": "AUC(0-t)", "setting": "[1]; [3]", "result": "4.93 ± 0.076", "unit": "µM·h"}, {"measurement": "CL/F", "setting": "[1]; [3]", "result": 197, "unit": "mL/min/kg"}, {"measurement": "Cmax", "setting": "[1]; [3]", "result": "7.99 ± 0.375", "unit": "µM"}, {"measurement": "Tmax", "setting": "[1]; [3]", "result": 20, "unit": "min"}, {"measurement": "half-life", "setting": "[1]; [3]", "result": "18.1 ± 3.72", "unit": "min"}, {"measurement": "V1/F", "setting": "[1]; oral, SD rats, n = 8", "result": "2.783 ± 0.915", "unit": "L/kg"}, {"measurement": "t1/2α", "setting": "[1]; oral, SD rats, n = 8", "result": "3.84 ± 0.78", "unit": "min"}, {"measurement": "IC50", "setting": "Hep G2", "result": 3.86, "unit": "µM"}, {"measurement": "probit (P + 5)", "setting": "Acute toxicity study; [4]", "result": 3.720}, {"measurement": "Nd (number of dead animals)", "setting": "Acute toxicity study; [4]", "result": 1}, {"measurement": "R (%) = Nd/Ni", "setting": "Acute toxicity study; [4]", "result": 10, "unit": "%"}, {"measurement": "probit (P + 5)", "setting": "Acute toxicity study; [5]", "result": 5.520}, {"measurement": "Nd (number of dead animals)", "setting": "Acute toxicity study; [5]", "result": 7}, {"measurement": "R (%) = Nd/Ni", "setting": "Acute toxicity study; [5]", "result": 70, "unit": "%"}, {"measurement": "probit (P + 5)", "setting": "Acute toxicity study; [6]", "result": 6.28}, {"measurement": "Nd (number of dead animals)", "setting": "Acute toxicity study; [6]", "result": 9}, {"measurement": "R (%) = Nd/Ni", "setting": "Acute toxicity study; [6]", "result": 90, "unit": "%"}, {"measurement": "LD50", "setting": "Acute toxicity study; LD50 95% confidence interval", "result": "380 to 2630", "unit": "µmol/kg"}, {"measurement": "LD50", "setting": "Acute toxicity study; LD50 (median lethal dose)", "result": 1000, "unit": "µmol/kg"}, {"measurement": "IC50", "setting": "HCT116", "result": 0.0325, "unit": "µM"}, {"measurement": "IC50", "setting": "JEG3", "result": 2.18, "unit": "µM"}, {"measurement": "IC50", "setting": "SMMC7721", "result": 18.9, "unit": "µM"}, {"measurement": "IC50", "setting": "HeLa", "result": 7.96, "unit": "µM"}, {"measurement": "solubility at 24 h", "setting": "[2]", "result": "10500 µg/mL and 80000 µM"}]}
